VIM-2 inh = blocks Pseudomonas aeruginosa VIM-2 metallo-beta-lactamase; purified VIM-2, nitrocefin hydrolysis, epi-absorbance fluorescence; inhibition, % at 5.6 µM; actives 0.89% (n = 290,000);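 active = inhibition above the mean of all tested compounds plus 3 SD, cutoff set per screening run, cut at about 7.5% in these data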;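 also: red hydrolysis product quenches plate fluorescence so inhibitors raise well fluorescence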
T cell HTS = T cell immune modulation candidate. 2C CD8+ T cell-vesicle binding, flow cytometry; active compounds read low. response (vesicle binding), % at 7 µM. actives 0.068% (n = 330,000). AID 2052;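 active = response, share of CD8 T cells binding vesicles, and their 90th percentile fluorescence all below set limits, cut at about 80% in these data, passing the limit was not always enough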;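 also: values below 100% mean blocked vesicle binding to the CD8+ T cells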
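material = purified 2C TCR transgenic mouse naive CD8+ T cells | controls = Unloaded micro-vesicles (low), QL9 vesicles with 0.7% DMSO (high) | detection = cytometric PE anti-B7-1 and Alexa647 anti-CD8 signals after 1% paraformaldehyde fixation | incubation = binding step 1.5 h, 37 °C, antibody labelling 20 min, ice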
CTSL1 counter = blocks F. hepatica cathepsin L1 in PFM18AAP counter-screen. recombinant F. hepatica cathepsin L1, Z-Leu-Arg-MCA fluorescence. inhibition, % at 5.96 µM. actives 0.49% (n = 300,000). AID 1906;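 active = inhibition above the mean of all tested compounds plus 3 SD, set per screening campaign, cut at about 17% in these data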
pCIP destab = p/CIP protein destabilization; Q05BA5; F442A p/CIP-EGFP cells, EGFP fluorescence, 16 h; decrease of EGFP signal, % at 10 µM; actives 0.01% (n = 290,000); AID 1984;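 active = EGFP signal decrease of at least 30% at 10 µM or well 3 SD below plate mean, unless failing retest; inactive = the rest, including hits failing retest or dose response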
Target sequence (Q05BA5 1-1403): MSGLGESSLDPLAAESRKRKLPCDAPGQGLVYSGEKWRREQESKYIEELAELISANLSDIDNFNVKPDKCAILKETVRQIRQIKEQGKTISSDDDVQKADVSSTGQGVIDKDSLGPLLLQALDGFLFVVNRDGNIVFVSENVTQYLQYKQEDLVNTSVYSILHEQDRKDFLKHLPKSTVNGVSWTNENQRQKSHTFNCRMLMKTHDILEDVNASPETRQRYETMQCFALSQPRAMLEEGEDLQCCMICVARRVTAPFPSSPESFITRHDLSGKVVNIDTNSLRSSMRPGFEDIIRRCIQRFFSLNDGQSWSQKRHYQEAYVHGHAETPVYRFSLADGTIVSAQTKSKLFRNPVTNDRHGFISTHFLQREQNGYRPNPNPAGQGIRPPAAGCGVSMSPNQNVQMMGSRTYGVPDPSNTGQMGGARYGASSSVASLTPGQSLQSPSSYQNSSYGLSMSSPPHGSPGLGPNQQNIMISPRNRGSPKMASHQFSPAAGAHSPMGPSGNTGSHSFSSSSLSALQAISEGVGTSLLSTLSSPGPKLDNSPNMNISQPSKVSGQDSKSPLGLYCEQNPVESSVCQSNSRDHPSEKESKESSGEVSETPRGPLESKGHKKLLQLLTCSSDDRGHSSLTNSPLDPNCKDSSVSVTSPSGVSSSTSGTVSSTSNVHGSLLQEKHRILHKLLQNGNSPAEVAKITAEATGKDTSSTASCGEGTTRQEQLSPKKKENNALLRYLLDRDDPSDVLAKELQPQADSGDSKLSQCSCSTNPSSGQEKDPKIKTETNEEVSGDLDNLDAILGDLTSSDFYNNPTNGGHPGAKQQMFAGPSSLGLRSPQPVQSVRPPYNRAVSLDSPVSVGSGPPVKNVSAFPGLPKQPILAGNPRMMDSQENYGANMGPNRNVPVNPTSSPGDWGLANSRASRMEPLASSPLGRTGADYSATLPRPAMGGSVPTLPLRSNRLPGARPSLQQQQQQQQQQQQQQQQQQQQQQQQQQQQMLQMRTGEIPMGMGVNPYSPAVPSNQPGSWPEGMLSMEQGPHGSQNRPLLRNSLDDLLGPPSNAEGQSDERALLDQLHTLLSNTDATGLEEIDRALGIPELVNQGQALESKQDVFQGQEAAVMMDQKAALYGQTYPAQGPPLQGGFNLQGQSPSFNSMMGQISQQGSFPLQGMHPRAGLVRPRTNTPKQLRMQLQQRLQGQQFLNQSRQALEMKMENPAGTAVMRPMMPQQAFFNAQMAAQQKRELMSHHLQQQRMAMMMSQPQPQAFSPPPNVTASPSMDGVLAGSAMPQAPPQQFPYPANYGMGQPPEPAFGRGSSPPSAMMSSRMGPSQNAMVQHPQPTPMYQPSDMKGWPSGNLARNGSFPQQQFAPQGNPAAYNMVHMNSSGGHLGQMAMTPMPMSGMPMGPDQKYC
IMP-1 inh = blocks Pseudomonas aeruginosa IMP-1 metallo-beta-lactamase | purified IMP-1, nitrocefin hydrolysis, epi-absorbance fluorescence | inhibition, % at 5.6 µM | actives 0.45% (n = 290,000);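 active = inhibition above the mean plus 3 SD of all compounds in the same screening run, cut at about 4.5% in these data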
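Assay system: purified recombinant IMP-1 beta-lactamase. Input: IMP-1 0.2 nM before substrate addition. Buffer or medium: Zinc- and detergent-supplemented HEPES buffer, pH 7.1. Schedule: 25 °C, 15 min preincubation, 25 min reaction. Signal: Epi-absorbance fluorescence, 480 nm excitation, 530 nm emission. Evaluation: percent inhibition from optical density relative to buffer-blank wells.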
SUMO HTRF inh = inhibitors of human SUMOylation (UBC9). HTRF SUMOylation assay, SAE1/SAE2 + UBC9, in vitro. inhibition, % at 35 µM. actives 0.36% (n = 290,000); in the data active = inhibition above about 50%, passing the limit was not always enough
Of the large screens only hits and unclear results are named; the others gave an inactive call. A selection: hits, their analogues and other compounds. The true share with any hit is near 1.9%.

C=CCCC(=O)Nc1nc(C)c(-c2csc(Nc3cc(Cl)ccc3OC)n2)s1	IMP-1 inh 6.2
CN(CCC#N)C(=O)COC(=O)c1c2c(nc3ccccc13)/C(=C/c1ccco1)CC2	SUMO HTRF inh 52.7
COc1ccccc1C(=O)Nc1ccnn1C1CCN(CCCc2ccccc2)CC1	none
O=S(=O)(c1ccc(S(=O)(=O)N(Cc2ccco2)Cc2ccccc2Cl)cc1)N1CCCC1	none
O=C(CCCN1C(=O)/C(=C\c2ccco2)SC1=S)Nc1ccc(O)cc1C(=O)O	none (no result: SUMO HTRF inh)
CC(=O)c1cccc(N(C(=O)Cn2nnc3ccccc32)C(C(=O)NC2CCCCC2)c2cn(C)nc2C)c1 (stereo not given)	none
O=C(Nc1cccc(S(=O)(=O)N2CCCCCC2)c1)C1CCN(C(=O)c2ccc(F)cc2)CC1	none (no result: VIM-2 inh, pCIP destab, IMP-1 inh, SUMO HTRF inh)
Cc1cc(C)cc(-n2c(C)cc(/C=N/NC(=O)CN(c3c(C)cccc3C)S(C)(=O)=O)c2C)c1	none
O=C(CCl)N1CCN(S(=O)(=O)c2ccc3ccccc3c2)CC1	CTSL1 counter 19.2
Cc1ccc(O)c(NC(=O)c2cc3nc4c(c(C(F)(F)F)n3n2)CCc2ccccc2-4)c1	none
Cc1ccc(-n2cc(S(=O)(=O)c3ccc(C)cc3)[nH]c2=O)cc1	none
NC(=O)c1ccsc1NC(=O)COC(=O)c1cccnc1Cl	none (no result: VIM-2 inh, CTSL1 counter, pCIP destab, IMP-1 inh, SUMO HTRF inh)
CCOC(=O)C1(CC2CCCCO2)CCN(S(=O)(=O)c2ccc(C)s2)CC1 (stereo not given)	T cell HTS 13.2
COc1ccc(/C=N/NC(=O)c2nn(-c3ccccc3)c(=O)c3c(N)scc23)cc1	CTSL1 counter 30.9
O=C1c2cccc3cccc(c23)C(=O)C1(O)O	CTSL1 counter 18 (no result: VIM-2 inh, pCIP destab, IMP-1 inh, SUMO HTRF inh)
CC(=O)OCCCNc1cc(Sc2ccc(C)cc2)c2nonc2c1[N+](=O)[O-]	none
COCc1n[nH]c(=S)n1-c1cccc2ccccc12	VIM-2 inh 8.0
Cc1ccc(NC(=O)C2CCCN(S(=O)(=O)c3c(C)noc3/C=C/N(C)C)C2)cc1F (stereo not given)	CTSL1 counter 16.7
Cc1ccc[n+](CC(=O)Nc2ccc([N+](=O)[O-])cc2)c1	CTSL1 counter 31
CC1CCCCN1C(=O)COC(=O)C1CCN(S(=O)(=O)c2c(Cl)cccc2Cl)CC1 (stereo not given)	none
COc1ccc(-n2nc3c(c2NC(=O)CCl)CSC3)cc1	CTSL1 counter 72 (no result: SUMO HTRF inh)
CN(C)c1ccc(N=Cc2ccco2)cc1	none
O=C(CSc1ccccc1)NCC1(N2CCCCC2)CCCCC1	CTSL1 counter 60 (no result: VIM-2 inh, pCIP destab, IMP-1 inh, SUMO HTRF inh)
COc1ccc(-c2nc(SCC(=O)Nc3cc(C)on3)n[nH]2)cc1	SUMO HTRF inh 50
CC(=O)c1ccc(NC2=C(N3CCOCC3)C(=O)c3ccccc3C2=O)cc1	CTSL1 counter 35.2
Cc1ncc(CO)c2c1Oc1nc(-c3ccccc3)nc(SCC(=O)N3CCOCC3)c1C2	IMP-1 inh 32
CCCC(=O)OCCNc1cc(SCCC(=O)OC)c2nonc2c1[N+](=O)[O-]	SUMO HTRF inh 74.5
COC(=O)c1c(NC(=O)c2cccnc2)sc(C(=O)N(C)C)c1C	none
O=C(O)c1ccc(NC2=C(N3CCOCC3)C(=O)c3ccccc3C2=O)cc1	CTSL1 counter 33.4
O=C(O)CC/C(=C\c1cccc(NC(=O)c2ccccc2Cl)c1)c1nc2ccccc2s1	none
O=C(CN1CCOCC1)Nc1c(C(=O)C2CC2)oc2ccccc12	none
Cn1c(C(=O)NCCCN2CCc3ccccc3C2)cc2c(=O)n(C)c3ccccc3c21	VIM-2 inh 9.8 (no result: T cell HTS)
Cc1c(OCc2nn[nH]n2)ccc2c3c(c(=O)oc12)CCCC3	VIM-2 inh 7.8
COC(=O)c1ccc(Nc2cc(C)nc3nc(C)nn23)cc1	none
CCCc1[nH][nH]c(=O)c1C(c1ccccc1)C(C#N)C#N (stereo not given)	VIM-2 inh 9.1
Cc1c(CCC(=O)O)c(=O)oc2c(C)c3occ(-c4ccc(Cl)cc4)c3cc12	IMP-1 inh 5.3 (no result: CTSL1 counter)
CN(C)c1ncc(C2=C(Cl)C(=O)C(N3CCCC3)=C(Cl)C2=O)s1	IMP-1 inh 5.2 (no result: pCIP destab, SUMO HTRF inh)
Cc1ccccc1-c1cc2c(nn1)-c1ccccc1C2=O	CTSL1 counter 71.2, SUMO HTRF inh 88.4
CCOc1ccc(NS(=O)(=O)c2cc(C(=O)NCCN3CCOCC3)ccc2C)cc1	none (no result: VIM-2 inh, CTSL1 counter, pCIP destab, IMP-1 inh, SUMO HTRF inh)
COc1ccc(-c2ccc(C(=S)N3CCN(C(C)=O)CC3)o2)cc1	IMP-1 inh 8.5
Cc1ccc(NS(=O)(=O)c2ccc(-n3cccn3)cc2)nc1	none
Cc1cc2oc(=O)cc(CN3CCCCC3)c2cc1C	none
CCN(CC)C(=O)CC(c1ccc(F)cc1)c1ccco1 (stereo not given)	CTSL1 counter 49.1
CCCC(NC(=O)CCl)c1ccccc1 (stereo not given)	CTSL1 counter 22
CCc1ccccc1NC(=O)CCS(=O)(=O)c1ccc(Br)cc1	IMP-1 inh 34.2
CSc1c(C#N)c(N)c(C#N)c2c1COC(C)(C)C2	CTSL1 counter 17
CCOc1ccc([N+](=O)[O-])cc1CNC1CCCCCCC1	IMP-1 inh 39
CC(C)(C)N(Cc1ccccc1)C(=O)COC(=O)c1ccc2ccccc2n1	none (no result: VIM-2 inh, CTSL1 counter, pCIP destab, IMP-1 inh, SUMO HTRF inh)
Cc1cc(=S)nc(-c2ccccn2)[nH]1	VIM-2 inh 11
COc1ccc(/C=C/C(=O)c2ccccn2)cc1	VIM-2 inh 9.6
CCCc1cc(Nc2cccc(OC)c2)n2ncnc2n1	CTSL1 counter 18.1
Cc1[nH][nH]c(=O)c1C(c1ccc(-c2ccc(Cl)cc2Cl)o1)c1c(C)[nH][nH]c1=O	SUMO HTRF inh 90.8 (no result: T cell HTS, CTSL1 counter)
Cc1cccc(N2CCN(C(=O)NCc3ccc(F)cc3)CC2)c1C	none
CC(=O)N(C)C1=C(N2CCOCC2)C(=O)c2ccccc2C1=O	none
COC(=O)c1ccccc1NC(=O)CCS(=O)(=O)c1ccc(Br)cc1	IMP-1 inh 34.9 (no result: T cell HTS, CTSL1 counter)
COc1ccc(-c2c(NC(=O)CC(C)C)n(C)c3ccccc3c2=O)cc1OC	none
COc1ccc(CCNC(=O)c2cc(-c3ccccn3)nc3ccccc23)cc1	none (no result: VIM-2 inh, CTSL1 counter, pCIP destab, IMP-1 inh, SUMO HTRF inh)
Cc1c(CCC(=O)O)c(=O)oc2cc3occ(-c4ccc(Cl)cc4)c3cc12	none
CC(C)C(C)NC(=O)COC(=O)c1cccc(C(=O)OCC(=O)NC(C)C(C)C)n1 (stereo not given)	none
O=C1NCC(O)=C1C=Nc1ccccc1O	none
Cc1nn(-c2ccccc2)c2c1C(c1ccc(O)c(O)c1)N1C(=N2)C(Nc2ccccc2)=Nc2ccccc21 (stereo not given)	CTSL1 counter 38.3
O=C1C=C(c2ccccc2)C[C@H](c2cccs2)[C@H]1n1nnc([N+](=O)[O-])n1	CTSL1 counter 33.3
NC(=O)Cn1nc(-c2ccccc2)nc1-c1ccccc1	none (no result: VIM-2 inh, pCIP destab, IMP-1 inh, SUMO HTRF inh)
Cc1ccc(C(=O)N2CCN(c3ccc(NC(=O)Cc4ccccc4)cc3)CC2)cc1	none
Cc1noc(/C=C/N(C)C)c1S(=O)(=O)N1CCC(C(=O)Nc2ccc(Cl)cc2)CC1	none
COc1cc(C(C)=O)ccc1OCC(=O)Nc1ccc(Cl)c(S(=O)(=O)N2CCOCC2)c1	none (no result: VIM-2 inh, CTSL1 counter, pCIP destab, IMP-1 inh, SUMO HTRF inh)

Screens as filed in PubChem.
